Test results from ChEMBL document CHEMBL1134340, “GnRH antagonists: a new generation of long acting analogues incorporating p-ureido-phenylalanines at positions 5 and 6” (J Med Chem, 2001).
Where a SMILES comes first, the peptide text is derived from it. [ ]: non-standard residue; d: D form. Phe(4-NHCONH2) = NC(=O)Nc1ccc(C[C@H](N)C(=O)O)cc1; dPhe(4-NH2) = Nc1ccc(C[C@@H](N)C(=O)O)cc1; dPhe(4-Cl) = N[C@H](Cc1ccc(Cl)cc1)C(=O)O; d2Nal = N[C@H](Cc1ccc2ccccc2c1)C(=O)O; Lys(iPr) = CC(C)NCCCC[C@H](N)C(=O)O; d3Pal = N[C@H](Cc1cccnc1)C(=O)O

Columns and labels:
Rattus norvegicus [1] = organism: Rattus norvegicus; assay: Compound was tested for inhibition of Leutenizing hormone release at 48 hours (intermediate duration) in castrated male rat assay; type: functional; design: concentration or dose not given beside the values
In short: (§1)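 Male Sprague-Dawley rats (180-200 g), castrated under ether 10 days earlier, 5 per group. 50 µg/rat given sc in 100 µL 40 mM phosphate buffer with 0.1% BSA and 0.6% DMSO; acyline run as internal standard. Tail blood taken predose and at 24, 48, 72, 96 (sometimes 120) h; plasma LH by RIA. Duration classed by >80% LH inhibition at each time.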

[2] = molecular target: T1, Gonadotropin-releasing hormone receptor (Homo sapiens, UniProt P30968); assay: Antagonism of human GnHR receptor, determined in a reporter gene assay in HEK293 cells; type: functional, cell-based
T1 sequence (P30968 whole entry): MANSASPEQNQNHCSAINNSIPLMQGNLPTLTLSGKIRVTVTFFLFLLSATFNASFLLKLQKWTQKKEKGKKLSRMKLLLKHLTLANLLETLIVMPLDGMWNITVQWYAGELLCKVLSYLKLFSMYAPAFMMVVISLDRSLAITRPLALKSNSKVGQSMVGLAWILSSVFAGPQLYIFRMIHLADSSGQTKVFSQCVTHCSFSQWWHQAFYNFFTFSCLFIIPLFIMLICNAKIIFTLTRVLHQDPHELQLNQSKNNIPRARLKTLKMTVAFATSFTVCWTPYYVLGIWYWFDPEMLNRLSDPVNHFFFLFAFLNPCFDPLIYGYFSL
In short: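 HEK293 cells stably expressing cloned human GnRH receptor plus luciferase reporter under LH alpha subunit promoter, plated 24 h before assay. Compound in 1% DMSO added 10 min at 37 °C, then GnRH at 3 nM final; 5 h incubation, luciferase luminescence read. Six concentrations in duplicate; blank-subtracted cps as % of GnRH control; mean of two determinations.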

[3] = molecular target: T1, Gonadotropin-releasing hormone receptor; assay: Competitive antagonism of GnRH-induced response in the reporter gene assay; type: functional; details: read-out: pA2 (converted)
In short: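 Same HEK293 human GnRH receptor luciferase reporter cells. Seven-point GnRH curve (10 µM to 10 pM final) run in duplicate without or with four to five increasing compound concentrations (10 min preincubation, 37 °C), then 5 h and luminescence. GnRH EC50 at each level by four-parameter logistic fit, giving pA2; mean of two determinations in duplicate.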

Rattus norvegicus [4] = organism: Rattus norvegicus; assay: Compound was tested for inhibition of Leutenizing hormone release at 72 hours (long duration) in castrated male rat assay; type: functional; design: concentration or dose not given beside the values; in short: as §1
Rattus norvegicus [5] = organism: Rattus norvegicus; assay: Compound was tested for histamine release at a concentration of 100 ug/mL; type: functional
In short: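 Sprague-Dawley rat peritoneal mast cells, Percoll-purified, in heparinized balanced salt solution with albumin, pH 7.2. Cells exposed to compound or vehicle for 2 min at 37 °C. Supernatant histamine measured spectrofluorometrically after o-phthalaldehyde derivatization; pellets lysed for retained histamine. Reported as % of total histamine released, corrected for spontaneous release in vehicle.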

Rattus norvegicus [6] = organism: Rattus norvegicus; assay: Compound was tested for inhibition of Leutenizing hormone release at 96 hours (very long duration) in castrated male rat assay; type: functional; design: concentration or dose not given beside the values; in short: as §1

Work on `CC(=O)Nc1ccc(C[C@H](NC(=O)[C@H](CO)NC(=O)[C@@H](Cc2cccnc2)NC(=O)[C@@H](Cc2ccc(Cl)cc2)NC(=O)[C@@H](Cc2ccc3ccccc3c2)NC(C)=O)C(=O)N[C@H](Cc2ccc(CNC(N)=O)cc2)C(=O)N[C@@H](CC(C)C)C(=O)N[C@@H](CCCCNC(C)C)C(=O)N2CCC[C@H]2C(=O)N[C@H](C)C(N)=O)cc1` yielded an Inhibition (Rattus norvegicus [1]) greater than 80%.

With `CC(=O)Nc1ccc(C[C@@H](NC(=O)[C@H](Cc2ccc(NC(=O)[C@H]3CC(=O)NC(=O)N3)cc2)NC(=O)[C@H](CO)NC(=O)[C@@H](Cc2cccnc2)NC(=O)[C@@H](Cc2ccc(Cl)cc2)NC(=O)[C@@H](Cc2ccc3ccccc3c2)NC(C)=O)C(=O)N[C@@H](CC(C)C)C(=O)N[C@@H](CCCCNC(C)C)C(=O)N2CCC[C@H]2C(=O)N[C@H](C)C(N)=O)cc1` the IC50 [2] was 8.6 nM, the Kb [3] was 1 nM and the Inhibition (Rattus norvegicus [4]) was greater than 80%.

`CC(=O)Nc1ccc(C[C@@H](NC(=O)[C@H](Cc2ccc(NC(N)=O)cc2)NC(=O)[C@H](CO)NC(=O)[C@@H](Cc2cccnc2)NC(=O)[C@@H](Cc2ccc(Cl)cc2)NC(=O)[C@@H](Cc2ccc3ccccc3c2)NC(C)=O)C(=O)N[C@@H](CC(C)C)C(=O)N[C@@H](CCCCNC(C)C)C(=O)N2CCC[C@H]2C(=O)N[C@H](C)C(N)=O)cc1` (Ac-[d2Nal][dPhe(4-Cl)][d3Pal]S[Phe(4-NHCONH2)][dPhe(4-NH2)](Ac)L[Lys(iPr)]P[dA]-NH2) was tested, and the Inhibition (Rattus norvegicus [1]) was greater than 80% and the IC50 [2] was 7.2 nM.

`CC(=O)Nc1ccc(C[C@@H](NC(=O)[C@H](Cc2ccc(NC(=O)[C@@H]3CC(=O)NC(=O)N3)cc2)NC(=O)[C@H](CO)NC(=O)[C@@H](Cc2cccnc2)NC(=O)[C@@H](Cc2ccc(Cl)cc2)NC(=O)[C@@H](Cc2ccc3ccccc3c2)NC(C)=O)C(=O)N[C@@H](CC(C)C)C(=O)N[C@@H](CCCCNC(C)C)C(=O)N2CCC[C@H]2C(=O)N[C@H](C)C(N)=O)cc1` gave an HR (Rattus norvegicus [5]) of 54%, an Inhibition (Rattus norvegicus [6]) greater than 80% and an IC50 [2] of 4.3 nM. The Kb [3] was 1.26 nM.

Work on `CC(=O)Nc1ccc(C[C@@H](NC(=O)[C@H](Cc2ccc(NC(=O)[C@@H]3CNC(=O)N3)cc2)NC(=O)[C@H](CO)NC(=O)[C@@H](Cc2cccnc2)NC(=O)[C@@H](Cc2ccc(Cl)cc2)NC(=O)[C@@H](Cc2ccc3ccccc3c2)NC(C)=O)C(=O)N[C@@H](CC(C)C)C(=O)N[C@@H](CCCCNC(C)C)C(=O)N2CCC[C@H]2C(=O)N[C@H](C)C(N)=O)cc1` yielded an IC50 [2] of 9.1 nM, a Kb [3] of 0.631 nM and an Inhibition (Rattus norvegicus [4]) greater than 80%.

In the case of `CCNC(=O)[C@@H]1CCCN1C(=O)[C@H](CCCCNC(C)C)NC(=O)[C@H](CC(C)C)NC(=O)[C@@H](Cc1ccc(CNC(N)=O)cc1)NC(=O)[C@H](Cc1ccc(NC(=O)[C@@H]2CC(=O)NC(=O)N2)cc1)NC(=O)[C@H](CO)NC(=O)[C@@H](Cc1cccnc1)NC(=O)[C@@H](Cc1ccc(Cl)cc1)NC(=O)[C@@H](Cc1ccc2ccccc2c1)NC(C)=O`, the Inhibition (Rattus norvegicus [1]) is reported as greater than 80%.

For `CC(=O)N[C@H](Cc1ccc2ccccc2c1)C(=O)N[C@H](Cc1ccc(Cl)cc1)C(=O)N[C@H](Cc1cccnc1)C(=O)N[C@@H](CO)C(=O)N[C@@H](Cc1ccc(NC(=O)[C@@H]2CC(=O)NC(=O)N2)cc1)C(=O)N[C@H](Cc1ccc(NC(N)=O)cc1)C(=O)N[C@@H](CC(C)C)C(=O)N[C@@H](CCCCNC(C)C)C(=O)N1CCC[C@H]1C(=O)N[C@H](C)C(N)=O` [DEGARELIX], the Inhibition (Rattus norvegicus [1]) was greater than 80%, the IC50 [2] was 8.8 nM and the Kb [3] was 0.631 nM.

For `CC(=O)N[C@H](Cc1ccc2ccccc2c1)C(=O)N[C@H](Cc1ccc(Cl)cc1)C(=O)N[C@H](Cc1cccnc1)C(=O)N[C@@H](CO)C(=O)N[C@@H](Cc1ccc(NC(=O)[C@@H]2CC(=O)NC(=O)N2)cc1)C(=O)N[C@H](Cc1ccc(CNC(N)=O)cc1)C(=O)N[C@@H](CC(C)C)C(=O)N[C@@H](CCCCNC(C)C)C(=O)N1CCC[C@H]1C(=O)N[C@@H](C)CO`, the Inhibition (Rattus norvegicus [6]) was greater than 80%, the IC50 [2] was 5.5 nM and the Kb [3] was 0.631 nM.

`CC(=O)Nc1ccc(C[C@@H](NC(=O)[C@H](Cc2ccc(NC(=O)C[C@@H]3NC(=O)NC3=O)cc2)NC(=O)[C@H](CO)NC(=O)[C@@H](Cc2cccnc2)NC(=O)[C@@H](Cc2ccc(Cl)cc2)NC(=O)[C@@H](Cc2ccc3ccccc3c2)NC(C)=O)C(=O)N[C@@H](CC(C)C)C(=O)N[C@@H](CCCCNC(C)C)C(=O)N2CCC[C@H]2C(=O)N[C@H](C)C(N)=O)cc1` showed an Inhibition (Rattus norvegicus [1]) greater than 80% and an IC50 [2] of 8.1 nM.
